Source: ChEMBL document CHEMBL1156920, “Structural analogues of schweinfurthin F: probing the steric, electronic, and hydrophobic properties of the D-ring substructure” (Bioorg Med Chem, 2010)

Assays:
[1] = tested on: A549; test: Cytotoxicity against human A549 cells after 44 hrs by MTT assay; type: functional, cell-based; details: A549, 44 h
Summary of the method: (§1)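 SF-295 cells cultured in RPMI 1640 and A549 cells in F-12, each with 10% FBS, penicillin–streptomycin, amphotericin B and L-glutamine, at 37 °C in 5% CO2. Cells were grown to 60% confluency, then treated for 44 h. Medium was replaced with medium containing 0.06 mg/mL MTT (phenol red-free RPMI for SF-295) for 4 h. Acid/Triton/isopropanol stop solution was added, plates incubated overnight at 37 °C, OD read at 540 and 650 nm, and EC50 calculated.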

[2] = tested on: SF-295; test: Cytotoxicity against human SF295 cells after 44 hrs by MTT assay; type: functional, cell-based; details: SF-295, 44 h; summary of the method: as §1

Compound CCCc1c(O)cc(/C=C/c2cc3c(c(OC)c2)O[C@]2(C)CC[C@@H](O)C(C)(C)[C@H]2C3)cc1O has an EC50 [1] greater than 10000 nM and an EC50 [2] of 900 nM.

COc1cc(/C=C/c2cc(O)c(CCCO)c(O)c2)cc2c1O[C@]1(C)CC[C@@H](O)C(C)(C)[C@H]1C2 was tested, and the EC50 [1] was greater than 10000 nM and the EC50 [2] was 2500 nM.

Compound COc1cc(/C=C/c2cc(O)c3c(c2)OCC3)cc2c1O[C@]1(C)CC[C@@H](O)C(C)(C)[C@H]1C2 has an EC50 [1] greater than 10000 nM and an EC50 [2] of 2900 nM.

With COc1cc(CCc2cc(O)c(CCC(C)C)c(O)c2)cc2c1O[C@]1(C)CC[C@@H](O)C(C)(C)[C@H]1C2 the EC50 [1] was greater than 10000 nM and the EC50 [2] was 2800 nM.

Compound C=CCc1c(O)cc(/C=C/c2cc3c(c(OC)c2)O[C@]2(C)CC[C@@H](O)C(C)(C)[C@H]2C3)cc1O has an EC50 [1] greater than 10000 nM and an EC50 [2] of 1700 nM.

C#CCc1c(O)cc(/C=C/c2cc3c(c(OC)c2)O[C@]2(C)CC[C@@H](O)C(C)(C)[C@H]2C3)cc1O was tested, and the EC50 [1] was greater than 10000 nM and the EC50 [2] was 1300 nM.

COc1cc(/C=C/c2cc(O)c3ccoc3c2)cc2c1O[C@]1(C)CC[C@@H](O)C(C)(C)[C@H]1C2 showed an EC50 [1] greater than 10000 nM and an EC50 [2] of 4800 nM.

For COc1cc(/C=C\c2cc(O)c(C/C=C(\C)CCC=C(C)C)c(O)c2)cc2c1O[C@]1(C)CC[C@@H](O)C(C)(C)[C@H]1C2, the EC50 [1] was greater than 10000 nM and the EC50 [2] was greater than 10000 nM.

Work on COc1cc(CCc2cc(O)c(CC=C(C)C)c(O)c2)cc2c1O[C@]1(C)CC[C@@H](O)C(C)(C)[C@H]1C2 yielded an EC50 [1] greater than 10000 nM and an EC50 [2] of 2900 nM.
